In ChEMBL document CHEMBL1123644, “Potential antitumor agents. 53. Synthesis, DNA binding properties, and biological activity of perimidines designed as "minimal" DNA-intercalating agents” (J Med Chem, 1987):
Calls of active or inactive are those of the source. No cut-off for these calls is given here.

Columns and labels:
Nucleic Acid [1] = assay: The compound was tested for DNA (from Escherichia coli plasmid pNZ116 ) binding constant to poly[d(G-C)] determined by ethidium bromide displacement; type: nucleic-acid assay
How it was run: (§1)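 Binding constants to poly[d(A-T)] and poly[d(G-C)] were determined by ethidium bromide displacement.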

P388 [2] = assay: Optimal dose administered intraperitoneally as a solution in 0.1 mL of 30% v/v ethanol-water on days 1,5 and 9 after intraperitoneal inoculation of 10 e6 P388 leukemia cells; type: functional, Mus musculus
Nucleic Acid [3] = assay: The compound was tested for DNA (from Escherichia coli plasmid pNZ116 ) binding constant to poly[d(A-T)] determined by ethidium bromide displacement; type: nucleic-acid assay; how it was run: as §1
L1210 = assay: In vitro growth inhibition of murine leukemia L1210 cells after 40 hours exposure.; type: functional, cell-based; details: Mus musculus, L1210, 40 h
P388 [4] = assay: Percent increase in life span of drug treated tumor( P388 leukemia cells)-bearing animal compared to that of untreated tumor bearing control when treated at optimal dose; Compound inactive at all dose levels up to toxic ones; type: functional; details: Mus musculus
[5] = The pKa value spectrophotometrically in water at 25 degree Centigrade; type: physicochemical
P388 [6] = assay: Optimal dose administered intraperitoneally as a solution in 0.1 mL of 30% v/v ethanol-water on days 1,5 and 9 after intraperitoneal inoculation of 10 e6 P388 leukemia cells; ND means no data; type: functional, Mus musculus
P388 [7] = assay: Percent increase in life span of drug treated tumor( P388 leukemia cells)-bearing animal compared to that of untreated tumor bearing control when treated at optimal dose; type: functional, Mus musculus
P388 [8] = assay: Percent increase in life span of drug treated tumor( P388 leukemia cells)-bearing animal compared to that of untreated tumor bearing control when treated at optimal dose; NA means not active; type: functional; details: Mus musculus
P388 [9] = assay: Percent increase in life span of drug treated tumor( P388 leukemia cells)-bearing animal compared to that of untreated tumor bearing control when treated at optimal dose; NA means not active compound inactive at all dose levels up to toxic ones; type: functional; details: Mus musculus

SMILES	Log K (Nucleic Acid [1])	Log K (Nucleic Acid [3])	IC50 (L1210)	OD (P388 [2])	also measured
CN(C)CCNC(=O)C1=Nc2cccc3cncc(c23)N1	5.88	5.71	21700 nM	65 mg/kg/day	ILS (P388 [4]): inactive
CN(C)CCCNC1=Nc2cccc3cccc(c23)N1	–	–	4000 nM	–	–
CN(C)CCNC1=Nc2cccc3cccc(c23)N1	5.9	5.77	2500 nM	65 mg/kg/day	ILS (P388 [4]): inactive
CN(C)CCCNC(=O)CC1=Nc2cccc3cccc(c23)N1	–	–	> 21000 nM	–	–
O=C(NCCN1CCOCC1)C1=Nc2cccc3cccc(c23)N1	–	–	14100 nM	–	–
CN(C)CCN1C(=O)c2cccc3cccc(c23)C1=O	5.87	5.46	1600 nM	–	OD (P388 [6]): 150 mg/kg/day; ILS (P388 [7]): 31%
CN(C)CCNC(=O)CC1=Nc2cccc3cccc(c23)N1	5.88	5.74	16700 nM	65 mg/kg/day	ILS (P388 [8]): inactive
CN(C)CCCSC1=Nc2cccc3cccc(c23)N1	–	–	5700 nM	–	–
CN(C)CCN1C=Nc2cccc3cccc1c23	5.31	5.17	20000 nM	150 mg/kg/day	pKa [5]: 4.64; ILS (P388 [4]): inactive
CN(C)CCCN1C=Nc2cccc3cccc1c23	–	–	15300 nM	150 mg/kg/day	pKa [5]: 5.1; ILS (P388 [9]): inactive
CN(C)CCSC1=Nc2cccc3cccc(c23)N1	6.1	5.78	1800 nM	150 mg/kg/day	pKa [5]: 2.66; ILS (P388 [4]): inactive
CN(C)CCCCN1C(=O)c2cccc3cccc(c23)C1=O	–	–	1900 nM	–	–
CN(C)CCCCN1C=Nc2cccc3cccc1c23	–	–	2200 nM	–	pKa [5]: 5.3

These reach a lower IC50 (L1210). Values come first.

Log K (Nucleic Acid [1])	Log K (Nucleic Acid [3])	IC50 (L1210)	SMILES	OD (P388 [2])	also measured
–	–	1500 nM	CN(C)CCCCNC(=O)C1=Nc2cccc3cccc(c23)N1	–	–
6.51	6.51	440 nM	CN(C)CCNC(=O)C1=Nc2cccc3cccc(c23)N1	150 mg/kg/day	pKa [5]: 1.74; ILS (P388 [4]): inactive
–	–	1300 nM	O=C(NCCN1CCCCC1)C1=Nc2cccc3cccc(c23)N1	–	–
–	–	870 nM	CN(C)CCCNC(=O)C1=Nc2cccc3cccc(c23)N1	–	–
–	–	1100 nM	CCN(CC)CCNC(=O)C1=Nc2cccc3cccc(c23)N1	–	–
